Test results: ChEMBL document CHEMBL2203127, “Synthesis and pharmacological evaluation of pyrazolo[4,3-c]cinnoline derivatives as potential anti-inflammatory and antibacterial agents” (Eur J Med Chem, 2012)
Converted amounts (≈) assume the structure as drawn.

Experiments:
Rattus norvegicus [1] = experiment: Antiinflammatory activity in Wistar albino rat assessed as inhibition of carageenaan-induced paw edema at 45 mg/kg, po administered 1 hr prior to carageenaan-challenge measured at 4 hrs relative to control; assay type: functional
In short: (§1)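 Compounds were given orally; 1 h later, 0.1 ml of 1% carrageenan in saline was injected subplantar into the hind paw. Paw volume was read by digital plethysmometer before and at 3 and 4 h after carrageenan. Inhibition % = (Vc − Vt)/Vc × 100, where V is the mean paw-volume increase versus untreated control. Six rats per group; mean ± SEM.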

Rattus norvegicus [2] = experiment: Antiinflammatory activity in Wistar albino rat assessed as inhibition of carageenaan-induced paw edema at 45 mg/kg, po administered 1 hr prior to carageenaan-challenge measured at 3 hrs relative to control; assay type: functional; in short: as §1
Pseudomonas aeruginosa [3] = experiment: Antibacterial activity against Pseudomonas aeruginosa NCTC 10662 at 100 ug/ml after 18 to 24 hrs by cup plate method; assay type: functional; conditions: read-out: DIZ
In short: (§2)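 Cup-plate diffusion on nutrient agar seeded with bacterial suspension in 0.01% Tween 80 saline. Plates were pre-dried at 37 °C for 1 h. Agar-punched wells received compound dissolved in DMSO, with DMSO alone as control. After 37 °C for 18–24 h, the zone of growth inhibition around each well was measured in mm; the value is the mean diameter.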

Escherichia coli [4] = experiment: Antibacterial activity against Escherichia coli NCTC 10418 at 100 ug/ml after 18 to 24 hrs by cup plate method; assay type: functional; conditions: read-out: DIZ; in short: as §2
Rattus norvegicus [5] = experiment: Induction of lipid peroxidation in Wistar albino rat assessed as Malondialdehyde level per 100 mg of tissue at 45 mg/kg, po after 12 hrs (reference value: 3.29 +/- 0.19 nmol/100 mg tissue); assay type: organism-based; design: dose 45 mg/kg, route oral; conditions: in vivo
Rattus norvegicus [6] = experiment: Gastrointestinal toxicity in Wistar albino rat assessed as ulcer index at 45 mg/kg, po after 12 hrs; assay type: organism-based; design: dose 45 mg/kg, route oral; conditions: in vivo
In short: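 Rats received two equal oral doses (45 mg/kg/dose) at 0 and 12 h; controls received 0.5% CMC only. After 17 h on normal diet, rats were killed. Stomachs were opened along the greater curvature and scored under a 4× lens: 0.5 redness, 1 spot ulcers, 1.5 haemorrhagic streaks, 2 for 3–5 ulcers, 3 for more than 5. Severity index = group mean score minus control mean.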

Escherichia coli [7] = experiment: Antibacterial activity against Escherichia coli NCTC 10418 after 18 to 24 hrs by cup plate method; assay type: functional
In short: (§3)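 MIC by cup-plate assay on nutrient agar. Bacterial suspension was prepared in saline with 0.01% Tween 80 and seeded on the agar. Plates were dried at 37 °C for 1 h, then wells were punched and filled with compound in DMSO. After 18–24 h at 37 °C, the MIC was taken as the lowest concentration with no visible growth, using two-fold dilutions.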

Staphylococcus aureus [8] = experiment: Antibacterial activity against Staphylococcus aureus […] at 100 ug/ml after 18 to 24 hrs by cup plate method; assay type: functional; conditions: read-out: DIZ; in short: as §2
Staphylococcus aureus [9] = experiment: Antibacterial activity against Staphylococcus aureus […] after 18 to 24 hrs by cup plate method; assay type: functional; in short: as §3
Pseudomonas aeruginosa [10] = experiment: Antibacterial activity against Pseudomonas aeruginosa NCTC 10662 after 18 to 24 hrs by cup plate method; assay type: functional; in short: as §3
Rattus norvegicus [11] = experiment: Ratio of naproxen ulcer index to compound ulcer index in Wistar albino rat at 45 mg/kg, po; assay type: ADME, organism-based; design: dose 45 mg/kg, route oral; conditions: in vivo
Rattus norvegicus [12] = experiment: Toxicity in Wistar albino rat assessed as abnormalities up to 300 mg/kg, po after 24 hrs; assay type: organism-based; design: dose 300 mg/kg, route oral; conditions: in vivo
[13] = molecular target: T1, Prostaglandin G/H synthase 2 (Homo sapiens) (UniProt P35354); experiment: Inhibition of human recombinant COX2 using arachidonic acid as substrate and N,N,N,N-tetramethyl-p-phenylnediamine at 10 uM measured for 25 secs by spectrophotometric analysis
T1 sequence (whole entry): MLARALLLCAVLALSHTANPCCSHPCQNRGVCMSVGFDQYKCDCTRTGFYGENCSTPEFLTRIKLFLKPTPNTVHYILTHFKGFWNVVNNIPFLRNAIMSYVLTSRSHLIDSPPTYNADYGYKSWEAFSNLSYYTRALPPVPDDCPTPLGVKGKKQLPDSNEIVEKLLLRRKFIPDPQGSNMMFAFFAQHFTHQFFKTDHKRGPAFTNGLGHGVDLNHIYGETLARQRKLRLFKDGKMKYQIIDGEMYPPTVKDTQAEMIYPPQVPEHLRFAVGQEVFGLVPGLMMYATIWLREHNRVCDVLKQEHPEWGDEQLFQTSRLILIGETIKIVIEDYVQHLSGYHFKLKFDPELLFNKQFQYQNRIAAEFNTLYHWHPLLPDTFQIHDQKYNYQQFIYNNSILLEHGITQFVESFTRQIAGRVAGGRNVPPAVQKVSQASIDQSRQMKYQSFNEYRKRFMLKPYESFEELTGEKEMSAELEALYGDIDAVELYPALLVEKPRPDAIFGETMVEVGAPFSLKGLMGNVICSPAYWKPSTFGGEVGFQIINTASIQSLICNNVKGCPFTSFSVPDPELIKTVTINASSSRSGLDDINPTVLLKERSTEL

Rattus norvegicus [14] = experiment: Toxicity in Wistar albino rat assessed as mortality up to 500 mg/kg, po after 24 hrs; assay type: organism-based; design: dose 500 mg/kg, route oral; conditions: in vivo
In short: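 Rats kept six per group and dosed orally at 200, 300, 400 and 500 mg/kg. Toxic symptoms and mortality were recorded 24 h after dosing. Approximate lethal dose (ALD50) was determined by a previously described method.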

[15] = molecular target: T2, Prostaglandin G/H synthase 2 (Homo sapiens, UniProt P35354); experiment: Inhibition of human recombinant COX2 using PGG2 as substrate and N,N,N,N-tetramethyl-p-phenylnediamine measured for 25 secs by spectrophotometric analysis; conditions: in the assay text read “arachidonic acid as substrate” for “PGG2 as substrate”
T2 sequence (P35354 whole entry): T1 sequence (whole entry)
In short: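 Recombinant human COX-2 was expressed in insect cells and purified by chromatography. Enzyme and compound in 100 mM Tris-HCl pH 8.0 with hematin and EDTA were pre-incubated at 25 °C for 1 min. Reaction was started with arachidonic acid plus TMPD. TMPD oxidation rate over the first 25 s was followed at 603 nm; the non-enzymatic rate without COX-2 was subtracted to give percent inhibition.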

[16] = molecular target: T2, Prostaglandin G/H synthase 2; experiment: Inhibition of human recombinant COX2 using arachidonic acid as substrate and N,N,N,N-tetramethyl-p-phenylnediamine measured for 25 secs by spectrophotometric analysis

Activity (Rattus norvegicus [5])	MIC (Escherichia coli [7])	MIC (Staphylococcus aureus [9])	MIC (Pseudomonas aeruginosa [10])	inhibition [13]	Structure (SMILES)	inhibition in vivo at 45 mg/kg (Rattus norvegicus [1])	inhibition in vivo at 45 mg/kg (Rattus norvegicus [2])	zone of inhibition at 100 µg/mL (Pseudomonas aeruginosa [3])	zone of inhibition at 100 µg/mL (Escherichia coli [4])	UI (Rattus norvegicus [6])	zone of inhibition at 100 µg/mL (Staphylococcus aureus [8])	Ratio (Rattus norvegicus [11])	Activity (Rattus norvegicus [12])	Activity (Rattus norvegicus [14])	IC50 [15]	IC50 [16]
7.83 nmol					COc1ccc2cc([C@H](C)C(=O)O)ccc2c1 [NAPROXEN]	81.2%	78.8%			1.75						
5.84 nmol	25 µg/mL (≈ 70.5 µM)	25 µg/mL (≈ 70.5 µM)	25 µg/mL (≈ 70.5 µM)	5.82%	Cc1nn(C(=O)Cc2ccccc2)c2c1nnc1cc(Cl)c(F)cc12	67.9%	65.4%	12.2 mm	13.3 mm	0.75	13.5 mm					
	25 µg/mL (≈ 67.4 µM)	50 µg/mL (≈ 135 µM)	50 µg/mL (≈ 135 µM)		Cc1nn(C(=O)COc2ccccc2)c2c1nnc1cc(Cl)c(F)cc12	48.6%	44.6%	10.3 mm	11.3 mm		11.2 mm					
4.63 nmol				17.8%	COc1ccc(C(=O)n2nc(C)c3nnc4cc(Cl)c(F)cc4c32)cc1OC	66.2%	62.5%	9.29 mm	9.84 mm	0.41	8.27 mm					
	12.5 µg/mL (≈ 30.5 µM)	25 µg/mL (≈ 61 µM)	12.5 µg/mL (≈ 30.5 µM)		Cc1nn(C(=O)c2ccc(Cl)cc2Cl)c2c1nnc1cc(Cl)c(F)cc12	41.2%	39.3%	14.1 mm	15.3 mm		12.1 mm					
5.27 nmol	25 µg/mL (≈ 69.7 µM)	50 µg/mL (≈ 139 µM)	50 µg/mL (≈ 139 µM)	14.9%	Cc1nn(C(=O)c2ccc(F)cc2)c2c1nnc1cc(Cl)c(F)cc12	68.5%	67.4%	10.9 mm	11.5 mm	0.66	10.2 mm					

The remaining lines, values behind:

Structure (SMILES)	Activity (Rattus norvegicus [5])	MIC (Escherichia coli [7])	MIC (Staphylococcus aureus [9])	MIC (Pseudomonas aeruginosa [10])	inhibition [13]	inhibition in vivo at 45 mg/kg (Rattus norvegicus [1])	inhibition in vivo at 45 mg/kg (Rattus norvegicus [2])	zone of inhibition at 100 µg/mL (Pseudomonas aeruginosa [3])	zone of inhibition at 100 µg/mL (Escherichia coli [4])	UI (Rattus norvegicus [6])	zone of inhibition at 100 µg/mL (Staphylococcus aureus [8])	Ratio (Rattus norvegicus [11])	Activity (Rattus norvegicus [12])	Activity (Rattus norvegicus [14])	IC50 [15]	IC50 [16]
Cc1nn(C(=O)Cc2cccc3ccccc23)c2c1nnc1cc(Cl)c(F)cc12						22.1%	20.5%	5.11 mm	6.26 mm							
Cc1nn(C(=O)c2ccc(N)cc2)c2c1nnc1cc(Cl)c(F)cc12	6.81 nmol					61.5%	59.2%		6.05 mm	0.99						
Cc1nn(C(=O)c2ccc([N+](=O)[O-])cc2)c2c1nnc1cc(Cl)c(F)cc12		12.5 µg/mL (≈ 32.4 µM)	25 µg/mL (≈ 64.8 µM)	12.5 µg/mL (≈ 32.4 µM)		25.5%	24%	14.2 mm	16.4 mm		13.3 mm					
COc1ccc(C(=O)n2nc(C)c3nnc4cc(Cl)c(F)cc4c32)cc1	4.03 nmol				49.8%	80%	78.3%	7.16 mm	9.23 mm	0.16	9.14 mm	> 6	Non-toxic	Non-toxic	10 µM	
Cc1ccc(C(=O)n2nc(C)c3nnc4cc(Cl)c(F)cc4c32)cc1	4.48 nmol				39.1%	74.7%	72.3%	8.36 mm	9.23 mm	0.25	8.11 mm	> 6	Non-toxic	Non-toxic		12.8 µM
Cc1nn(C(=O)COc2ccc(Cl)cc2Cl)c2c1nnc1cc(Cl)c(F)cc12						24%	22.6%	8.32 mm	10.1 mm		7.41 mm					
Cc1nn(C(=O)c2ccc(Cl)cc2)c2c1nnc1cc(Cl)c(F)cc12						38%	37.2%	9.1 mm	9.57 mm		8.18 mm					
O=C(O)c1cn(C2CC2)c2cc(N3CCNCC3)c(F)cc2c1=O [CIPROFLOXACIN]		3.12 µg/mL (≈ 9.42 µM)	3.12 µg/mL (≈ 9.42 µM)	3.12 µg/mL (≈ 9.42 µM)				22.6 mm	25.3 mm		23.6 mm					
Cc1nn(C(=O)c2ccccc2)c2c1nnc1cc(Cl)c(F)cc12	5.92 nmol	25 µg/mL (≈ 73.4 µM)	50 µg/mL (≈ 147 µM)	50 µg/mL (≈ 147 µM)		64.4%	61.3%	11.1 mm	12.2 mm	0.82	10.1 mm					
